Measured values from ChEMBL document CHEMBL1123361, “Syntheses and beta-adrenergic agonist and antiaggregatory properties of N-substituted trimetoquinol analogues” (J Med Chem, 1986).

Experiments:
[1] = organism: Homo sapiens; experiment: Compound was evaluated for the inhibition of U-46,619-induced human platelet aggregation (Antiaggregatory activity); type: functional
Summary of the method: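 Washed human platelets (ACD blood from aspirin-free donors, apyrase-washed, resuspended in calcium-containing modified Tyrode's pH 7.4, 3×10^8/mL) preincubated with vehicle or drug 3 min at 37 °C, then challenged with the minimum U46619 dose (0.8-2.0 μM) giving maximal irreversible aggregation; turbidometric readout ≥2 min; IC50 from % inhibition vs log concentration plots; mean ± SEM, 3-4 donors.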

[2] = organism: Homo sapiens; experiment: Compound was evaluated for the secretion of [14C]- Serotonin (Antisecretory activity); type: functional
Summary of the method: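 [14C]serotonin release measured in the same U46619-challenged washed human platelet samples as aggregation: supernatant radioactivity after 10000g 30 s spin, scintillation counting, relative to total after lysis; net U46619-evoked release as % of total; IC50 from % inhibition of maximal release vs log concentration; mean ± SEM, ≥3 preparations.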

[3] = biological target: Beta-1 adrenergic receptor (Cavia porcellus) (UniProt B0FL73)
[4] = biological target: Beta-2 adrenergic receptor (Cavia porcellus) (UniProt Q8K4Z4)
Chain of Beta-2 adrenergic receptor (Cavia porcellus) (Q8K4Z4 whole entry, looked up): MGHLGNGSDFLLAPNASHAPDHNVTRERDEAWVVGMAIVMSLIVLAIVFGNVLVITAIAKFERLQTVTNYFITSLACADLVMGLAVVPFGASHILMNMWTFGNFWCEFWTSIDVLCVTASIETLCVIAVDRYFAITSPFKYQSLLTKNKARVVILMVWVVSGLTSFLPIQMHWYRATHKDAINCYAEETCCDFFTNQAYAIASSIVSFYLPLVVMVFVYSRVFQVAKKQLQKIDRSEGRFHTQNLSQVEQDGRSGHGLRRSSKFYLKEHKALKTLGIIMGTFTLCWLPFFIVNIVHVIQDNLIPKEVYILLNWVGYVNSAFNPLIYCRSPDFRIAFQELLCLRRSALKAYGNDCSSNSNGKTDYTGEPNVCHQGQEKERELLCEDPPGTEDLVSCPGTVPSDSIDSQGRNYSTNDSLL

Chain of Beta-1 adrenergic receptor (Cavia porcellus) (B0FL73 1-467): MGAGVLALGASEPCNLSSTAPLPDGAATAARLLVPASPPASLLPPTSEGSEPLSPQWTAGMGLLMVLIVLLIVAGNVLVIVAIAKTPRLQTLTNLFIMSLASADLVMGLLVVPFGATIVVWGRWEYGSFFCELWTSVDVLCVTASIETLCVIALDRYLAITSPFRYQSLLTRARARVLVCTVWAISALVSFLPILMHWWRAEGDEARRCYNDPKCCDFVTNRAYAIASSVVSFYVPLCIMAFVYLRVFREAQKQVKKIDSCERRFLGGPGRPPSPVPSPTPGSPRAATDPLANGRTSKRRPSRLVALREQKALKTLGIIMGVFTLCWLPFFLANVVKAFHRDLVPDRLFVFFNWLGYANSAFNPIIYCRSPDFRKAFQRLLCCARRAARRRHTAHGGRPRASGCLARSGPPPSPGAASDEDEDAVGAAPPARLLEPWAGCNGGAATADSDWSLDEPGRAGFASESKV

Row | Compound | IC50 [1] [µM] | IC50 [2] [µM] | pD2 [3] | pD2 [4]
1 | COc1cc(CC2c3cc4c(cc3CCN2CCCl)OS(=O)O4)cc(OC)c1OC (stereo not drawn) | 64.2 | 166 | 5.24 | 5.58
2 | COc1cc(C[C@@H]2NCCc3cc(O)c(O)cc32)cc(OC)c1OC | 19.3 | 24.5 | 7.26 | 7.23
3 | COc1cc(CC2c3cc(O)c(O)cc3CCN2CCCl)cc(OC)c1OC (stereo not drawn) | 86.6 | 162 | 4.88 | 5.34
4 | COc1cc(CC2c3cc(O)c(O)cc3CCN2Cc2ccccc2)cc(OC)c1OC (stereo not drawn) | 21.2 | 96.5 | 4.34 | 5.34
5 | COc1cc(CC2c3cc(O)c(O)cc3CCN2C)cc(OC)c1OC (stereo not drawn) | – | – | 5.89 | 6.05
6 | COc1cc(CC2c3cc(O)c(O)cc3CCN2CCO)cc(OC)c1OC (stereo not drawn) | 71.6 | 116 | 5.35 | 5.73
7 | COc1cc(C[C@H]2NCCc3cc(O)c(O)cc32)cc(OC)c1OC | 0.71 | 0.55 | 5.58 | 5.63
8 | COc1cc(CC2NCCc3cc(O)c(O)cc32)cc(OC)c1OC (stereo not drawn) | – | – | 7.1 | 6.96
